Measured values: ChEMBL document CHEMBL3745688, “Discovery of novel hybrids of diaryl-1,2,4-triazoles and caffeic acid as dual inhibitors of cyclooxygenase-2 and 5-lipoxygenase for cancer therapy” (Eur J Med Chem, 2016)
pIC50: −log10 of the molar value.

Key:
A549 [1] = assay: Induction of apoptosis in human A549 cells assessed as viable cells at 25 uM after 72 hrs by annexinV-APC/7-AAD staining based flow cytometry (reference value: 92.08%); type: functional; details: A549, 72 h, read-out: Activity
[2] = Antiproliferative activity against human Caco2 cells after 72 hrs by MTT assay; type: functional, cell-based; details: Caco-2, 72 h
Method in brief: (§1)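 Cells seeded at 5×10^4/well, grown 24 h at 37 °C in 5% CO₂, then exposed to compounds dissolved in DMSO at a range of concentrations for 72 h. MTT (5 mg/mL in PBS) added for 4 h, then OD read at 570 nm. IC50 taken from dose-response curves, mean ± S.D. of three independent experiments.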

A549 [3] = assay: Induction of apoptosis in human A549 cells assessed as early apoptotic cells at 25 uM after 72 hrs by annexinV-APC/7-AAD staining based flow cytometry (reference value: 5.7%); type: functional
[4] = molecular target: T1, Prostaglandin G/H synthase 2 (Rattus norvegicus, UniProt P35355); assay: Inhibition of COX2 in rat abdominal macrophages assessed as PGE2 production pretreated for 30 mins followed by addition of 10 uM arachidonic acid as substrate for 20 mins by EIA
T1 sequence (P35355 whole entry): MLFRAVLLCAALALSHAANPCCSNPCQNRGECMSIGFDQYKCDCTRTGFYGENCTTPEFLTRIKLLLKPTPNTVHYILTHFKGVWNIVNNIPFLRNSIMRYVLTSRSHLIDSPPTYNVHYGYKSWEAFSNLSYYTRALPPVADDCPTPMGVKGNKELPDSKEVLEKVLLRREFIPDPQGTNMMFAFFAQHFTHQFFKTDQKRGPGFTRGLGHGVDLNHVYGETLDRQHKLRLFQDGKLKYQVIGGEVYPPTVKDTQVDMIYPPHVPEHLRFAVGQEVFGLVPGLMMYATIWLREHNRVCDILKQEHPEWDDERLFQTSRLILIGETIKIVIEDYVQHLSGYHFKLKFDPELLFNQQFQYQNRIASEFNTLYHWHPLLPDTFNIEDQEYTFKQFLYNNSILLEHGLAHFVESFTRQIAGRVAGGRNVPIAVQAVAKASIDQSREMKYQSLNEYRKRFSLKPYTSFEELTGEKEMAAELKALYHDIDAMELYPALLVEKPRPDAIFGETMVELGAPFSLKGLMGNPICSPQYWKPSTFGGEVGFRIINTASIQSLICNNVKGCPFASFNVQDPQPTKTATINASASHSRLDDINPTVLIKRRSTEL

A549 [5] = assay: Cell cycle arrest in human A549 cells assessed as accumulation at S phase at 25 uM after 72 hrs by propidium iodide staining based flow cytometry (reference value: 42.46%); type: functional
A549 [6] = assay: Induction of apoptosis in human A549 cells assessed as necrotic cells at 1 uM after 72 hrs by annexinV-APC/7-AAD staining based flow cytometry (reference value: 0.41%); type: functional
A549 [7] = assay: Antiproliferative activity against human A549 cells after 72 hrs by MTT assay; type: functional, cell-based; details: A549, 72 h; method in brief: as §1
[8] = molecular target: T2, Polyunsaturated fatty acid 5-lipoxygenase (Rattus norvegicus, UniProt P12527); assay: Inhibition of 5-LOX in Sprague-Dawley rat leukocytes assessed as A23187 stimulated LTB4 production pretreated for 30 mins followed by addition of A23187 for 30 mins by EIA; type: cell-based
T2 sequence (P12527 whole entry): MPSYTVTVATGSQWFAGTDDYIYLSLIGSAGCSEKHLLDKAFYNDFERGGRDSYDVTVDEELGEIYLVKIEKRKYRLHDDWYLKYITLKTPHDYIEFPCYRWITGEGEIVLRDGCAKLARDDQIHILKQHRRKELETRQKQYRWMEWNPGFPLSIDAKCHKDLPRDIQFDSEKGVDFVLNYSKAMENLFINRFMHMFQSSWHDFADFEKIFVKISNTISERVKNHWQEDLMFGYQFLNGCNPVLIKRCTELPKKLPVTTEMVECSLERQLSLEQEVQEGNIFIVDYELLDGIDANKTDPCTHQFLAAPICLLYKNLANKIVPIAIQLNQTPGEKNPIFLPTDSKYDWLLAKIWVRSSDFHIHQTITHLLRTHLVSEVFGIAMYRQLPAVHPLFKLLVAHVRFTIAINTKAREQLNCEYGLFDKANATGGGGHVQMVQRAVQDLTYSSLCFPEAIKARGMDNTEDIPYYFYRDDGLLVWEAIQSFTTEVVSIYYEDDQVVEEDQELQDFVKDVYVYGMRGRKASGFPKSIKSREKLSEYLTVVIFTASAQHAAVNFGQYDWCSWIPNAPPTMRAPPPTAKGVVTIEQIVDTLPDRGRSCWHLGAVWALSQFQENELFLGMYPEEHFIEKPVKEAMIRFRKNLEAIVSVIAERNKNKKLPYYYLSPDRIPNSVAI
Method in brief: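 Rat peritoneal leukocytes collected from Sprague-Dawley rats primed i.p. with 0.2% glycogen (20 mL/kg). Cells in Hanks solution plated at 1.0×10^6/well and held 10 min at 37 °C. Pretreated 30 min with L-cysteine (10 mM), indomethacin (1 mg/L) and compound or DMSO. A23187 added for 30 min. LTB4 in the clarified supernatant measured by EIA; % inhibition from OD; IC50 by Bliss method.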

`CS(=O)(=O)c1ccc(-c2nc(SCCCOC(=O)/C=C/c3ccc(O)c(O)c3)nn2-c2ccc(F)cc2)cc1` showed a viability at 25 µM (A549 [1]) of 55.1%, a pIC50 [2] of 4.95 and an Activity (A549 [3]) of 37.2%. For the same molecule, the pIC50 [4] was 6.74, the Activity (A549 [5]) was 32.19% and the Activity (A549 [6]) was 0.91%. The pIC50 (A549 [7]) was 5.02 and the pIC50 [8] was 6.15.
